Measurements taken from ChEMBL document CHEMBL4364322, “Protective effect of piceatannol and bioactive stilbene derivatives against hypoxia-induced toxicity in H9c2 cardiomyocytes and structural elucidation as 5-LOX inhibitors” (Eur J Med Chem, 2019).
Calls of active or inactive are those of the source. No cut-off for these calls is given here.

Columns and labels:
[1] = molecular target: T1, Polyunsaturated fatty acid 5-lipoxygenase (Homo sapiens, UniProt P09917); test: Inhibition of 5-LOX in human PMNL cells assessed as A23187-stimulated LTB4 production preincubated for 15 mins followed by A23187 addition and measured after 10 mins by HPLC analysis; type: cell-based
T1 sequence (P09917 whole entry): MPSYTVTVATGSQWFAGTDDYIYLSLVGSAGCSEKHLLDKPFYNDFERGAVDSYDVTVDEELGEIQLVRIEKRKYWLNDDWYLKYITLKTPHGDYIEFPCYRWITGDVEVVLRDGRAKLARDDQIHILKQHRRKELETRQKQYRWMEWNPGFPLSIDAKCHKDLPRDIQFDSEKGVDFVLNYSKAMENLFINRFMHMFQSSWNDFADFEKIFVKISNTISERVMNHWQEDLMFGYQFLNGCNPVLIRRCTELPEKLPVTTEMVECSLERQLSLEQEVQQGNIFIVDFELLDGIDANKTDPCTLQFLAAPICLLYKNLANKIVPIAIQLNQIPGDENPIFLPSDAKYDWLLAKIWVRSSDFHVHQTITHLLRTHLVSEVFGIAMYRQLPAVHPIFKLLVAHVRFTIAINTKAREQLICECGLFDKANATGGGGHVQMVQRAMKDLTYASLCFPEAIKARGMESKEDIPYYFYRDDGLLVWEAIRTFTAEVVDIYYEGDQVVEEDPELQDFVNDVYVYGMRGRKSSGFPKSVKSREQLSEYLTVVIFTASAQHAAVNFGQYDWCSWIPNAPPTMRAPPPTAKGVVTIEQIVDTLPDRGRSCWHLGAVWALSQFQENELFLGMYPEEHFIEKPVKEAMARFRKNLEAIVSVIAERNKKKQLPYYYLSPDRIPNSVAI
Summary of the method: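 Human PMNL (5×10^6 in 1 ml PBS with 1 mg/ml glucose and 1 mM CaCl2) were preincubated with compound 15 min at 37 °C. 2.5 µM A23187 was added for 10 min at 37 °C, and the reaction was stopped with methanol. 5-LOX products were analysed by HPLC.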

[2] = system: H9c2; test: Cytoprotective activity against hypoxia-induced toxicity rat H9c2 cells assessed as increase in cell viability at 80 nM preincubated for 18 hrs followed by incubated in hypoxia for 48 hrs by MTT assay; type: functional
Summary of the method: (§1)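 10^4 H9c2 cells were seeded and grown 24 h at 37 °C. Compound (80 nM–20 µM) was added either 18 h before or just before 48 h hypoxia in a sealed humidified chamber (5% CO2, 95% N2). Viability was measured by MTT for about 2 h, with formazan dissolved in HCl/isopropanol and read at 570 nm. Results are % of corresponding control, triplicates.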

[3] = molecular target: T1, Polyunsaturated fatty acid 5-lipoxygenase; test: Inhibition of human 5-LOX expressed in Escherichia coli BL21 using arachidonic acid as substrate preincubated for 15 mins followed by substrate addition by HPLC analysis
Summary of the method: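 Human recombinant 5-LOX was expressed in E. coli BL21 (pT3-5LO) and purified. Enzyme (0.5 µg) in PBS/EDTA was preincubated with compound 15 min at 4 °C, then warmed 30 s at 37 °C. The reaction was started with 2 mM CaCl2 plus 20 µM arachidonic acid and run 10 min at 37 °C. Products were analysed by HPLC.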

[4] = system: H9c2; test: Cytoprotective activity against hypoxia-induced apoptosis in rat H9c2 cells assessed as early apoptotic cells at 2 uM preincubated for 18 hrs followed by incubated in hypoxia for 48 hrs by annexin V based flow cytometry (reference value: 60 %); type: functional
Summary of the method: (§2)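 H9c2 cells were pretreated 18 h at 2 µM, then grown under normoxia or hypoxia. Apoptotic cells were detected by flow cytometry with fluorescein-annexin V staining. The read-out is % annexin V-positive cells.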

[5] = system: H9c2; test: Cytoprotective activity against hypoxia-induced toxicity rat H9c2 cells assessed as cell death at 20 uM preincubated for 18 hrs followed by incubated in hypoxia for 48 hrs by MTT assay
[6] = system: H9c2; test: Antioxidant activity in rat H9c2 cells assessed as increase in hypoxia-induced reduction of MnSOD expression at 2 uM preincubated for 18 hrs followed by incubated in hypoxia for 48 hrs by Western blot analysis; type: functional, cell-based
Summary of the method: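 H9c2 cells were pretreated 18 h at 80 nM or 2 µM, then held 48 h under hypoxia. Lysates were made in RIPA buffer with protease inhibitors and DTT, and 80 µg protein was run on 12% SDS-PAGE. Blots were probed overnight at 4 °C with anti-MnSOD, with GAPDH as internal standard. Detection was by ECL and bands were quantified by densitometry.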

[7] = system: H9c2; test: Cytoprotective activity against hypoxia-induced toxicity rat H9c2 cells assessed as increase in cell viability at 80 nM to 7 uM preincubated for 18 hrs followed by incubated in hypoxia for 48 hrs by MTT assay; type: functional; summary of the method: as §1
[8] = system: H9c2; test: Cytoprotective activity against hypoxia-induced apoptosis in rat H9c2 cells assessed as early apoptotic cells at 2 uM preincubated for 18 hrs followed by incubated in hypoxia for 48 hrs by annexin V based flow cytometry; type: functional, cell-based; summary of the method: as §2
[9] = system: H9c2; test: Cytoprotective activity against hypoxia-induced toxicity rat H9c2 cells assessed as cell death at 20 uM incubated for 18 hrs in hypoxia measured after 48 hrs by MTT assay
[10] = system: H9c2; test: Antioxidant activity in rat H9c2 cells assessed as hypoxia-induced RO production at 2 uM preincubated for 18 hrs followed by incubated in hypoxia for 48 hrs by DCFH-DA staining-based flow cytometric analysis( Rvb = 45 %); type: functional
[11] = system: H9c2; test: Antioxidant activity in rat H9c2 cells assessed as reduction in hypoxia-induced lipid peroxidation by measuring TBARS level preincubated for 18 hrs followed by incubated in hypoxia for 48 hrs by spectrophotometry; type: functional, cell-based
Summary of the method: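 10^4 H9c2 cells were pretreated 18 h with 80 nM or 2 µM, then held 48 h under hypoxia. Cells were lysed in modified RIPA buffer. Lysates were mixed with 20% acetic acid (pH 3.5) and 0.78% thiobarbituric acid, heated at 95 °C for 45 min, and centrifuged. A532 was read and expressed as TBARS per µg protein. Triplicate measurements, duplicate experiments.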

[12] = system: H9c2; test: Cytoprotective activity against hypoxia-induced toxicity rat H9c2 cells assessed as increase in cell viability at 80 nM to 7 uM incubated for 18 hrs in hypoxia measured after 48 hrs by MTT assay; type: functional; summary of the method: as §1
[13] = system: H9c2; test: Antioxidant activity in rat H9c2 cells assessed as reduction in hypoxia-induced NO release at 80 nM to 2 uM preincubated for 18 hrs followed by incubated in hypoxia for 48 hrs by griess assay; type: functional, cell-based
Summary of the method: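 10^4 H9c2 cells were pretreated 18 h at 37 °C with 80 nM or 2 µM, then held 48 h in a hypoxic chamber. Supernatant nitrite was measured with Griess reagent (0.5% sulfanilamide, 2.5% H3PO4, 0.05% naphthylethylene diamine) for 10 min at RT. Absorbance was read at 550 nm against a sodium nitrite standard curve.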

[14] = molecular target: T2, Polyunsaturated fatty acid 5-lipoxygenase (Homo sapiens) (UniProt P09917); test: Residual activity of human 5-LOX expressed in Escherichia coli BL21 using arachidonic acid as substrate at 10 uM preincubated for 15 mins followed by substrate addition by HPLC analysis relative to control
T2 sequence (whole entry): T1 sequence (P09917 whole entry)

COc1cc(/C=C/c2ccc(O)c(O)c2)cc(OC)c1
IC50 [1]: 50 nM | Activity [2]: 25 - 35% | IC50 [3]: 320 nM

COc1ccc(/C=C/c2cc(OC)cc(OC)c2)cc1 [TRISMETHOXYRESVERATROL]
IC50 [1]: 760 nM | Activity [2]: 25 - 35% | IC50 [3]: 3620 nM

COc1cc(/C=C/c2ccc(OC)c(O)c2)cc(OC)c1
IC50 [1]: 5480 nM | Activity [2]: 25 - 35% | IC50 [3]: 5490 nM

COc1cc(/C=C/c2ccc(O)c(OC)c2)cc(OC)c1
IC50 [1]: 70 nM | Activity [2]: 25 - 35% | IC50 [3]: 780 nM

COc1cc(/C=C/c2ccc(O)cc2)cc(OC)c1 [PTEROSTILBENE]
IC50 [1]: 530 nM | Activity [2]: 25 - 35% | Activity [4]: 25% | IC50 [3]: 3910 nM

Oc1cc(O)cc(/C=C/c2ccc(O)c(O)c2)c1 [PICEATANNOL]
cell death [5]: 80% | IC50 [1]: 240 nM | Activity [6]: Active | Activity [7]: Active | IC50 [3]: 1100 nM | Activity [8]: inactive | cell death [9]: 80% | Activity [10]: 38% | Activity [11]: Dose-dependent effect | Activity [12]: Active | Activity [13]: Active

CC(c1cc2ccccc2s1)N(O)C(N)=O (configuration not stated)
Activity [8]: inactive

Oc1ccc(/C=C/c2cc(O)cc(O)c2)cc1 [RESVERATROL]
cell death [5]: 80% | IC50 [1]: 4900 nM | Activity [6]: Active | Activity [7]: 95% | cell death [9]: 80% | residual activity [14]: 63.4% | Activity [11]: Dose-dependent effect | Activity [12]: 95% | Activity [13]: Active
